A selection: hits, their analogues and other compounds. The true share with any hit is near 2.1%.
PKA-R2B act = activators of PKA-R2B holoenzyme, primary screen, biochemical, fluorescence polarization, Cy5-IP20, human; cAMP-dependent protein kinase catalytic subunit beta (Homo sapiens) + cAMP-dependent …; 0.079% of 340,000 active; activation, % at 11.4 µM; PKA-R2B holoenzyme dissociation; R2B truncated from residue 108, S112A mutant; 0% DMSO only, 100% 113 µM cGMP;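 active = activation above a cutoff set at the mean over all compounds plus 3 SD, cut at about 18% in these data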;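 note: higher means more holoenzyme dissociation and a rise in polarization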
Target sequence (P31323 whole entry, looked up, other chains not shown, the tested form may be a part): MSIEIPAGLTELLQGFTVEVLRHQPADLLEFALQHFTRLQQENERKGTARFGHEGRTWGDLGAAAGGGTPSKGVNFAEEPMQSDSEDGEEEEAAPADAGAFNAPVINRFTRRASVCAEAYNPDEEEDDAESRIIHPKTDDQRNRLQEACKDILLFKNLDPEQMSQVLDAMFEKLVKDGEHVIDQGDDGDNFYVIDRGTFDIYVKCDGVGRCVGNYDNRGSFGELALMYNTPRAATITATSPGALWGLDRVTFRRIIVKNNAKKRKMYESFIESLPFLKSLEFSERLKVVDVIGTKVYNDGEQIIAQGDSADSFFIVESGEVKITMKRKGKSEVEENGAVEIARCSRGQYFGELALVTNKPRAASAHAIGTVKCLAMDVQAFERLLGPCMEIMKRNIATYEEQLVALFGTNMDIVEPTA
PKA-R1A activ = activators of PKA-R1A holoenzyme, primary screen, biochemical, fluorescence polarization, Cy5-IP20, bovine R1A, mouse PKAc | PKA-R1A dissociation; scaled: DMSO 0%, 113 µM cGMP 100% | cAMP-dependent protein kinase type I-alpha regulatory subunit (Bos taurus) + … | 0.083% of 340,000 active | activation, % at 11.4 µM;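 active = percent activation above the mean of all tested compounds plus 3 SD, cut at about 19% in these data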;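 note: higher means more PKAc released from R1A so a rise in polarization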
VIM-2 inhibitor = VIM-2 metallo-beta-lactamase inhibitors, primary screen, biochemical, epi-absorbance readout, Pseudomonas aeruginosa enzyme. purified VIM-2, nitrocefin hydrolysis, epi-absorbance fluorescence. inhibition, % at 5.6 µM. 0.89% of 290,000 active. AID 1527, 2009;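 active = inhibition above the mean of all tested compounds plus 3 SD, cutoff set per screening run, cut at about 7.5% in these data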;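 note: red hydrolysis product quenches plate fluorescence so inhibitors raise well fluorescence; 0% = enzyme with DMSO and 100% = DMSO without enzyme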
IMP-1 inhibitor = IMP-1 metallo-beta-lactamase inhibitors, primary screen, biochemical, epi-absorbance readout, Pseudomonas aeruginosa enzyme; AID 1556, 2009; 0.45% of 290,000 active; metallo-beta-lactamase IMP-1 (Pseudomonas aeruginosa); purified IMP-1, nitrocefin hydrolysis, epi-absorbance fluorescence; inhibition, % at 5.6 µM;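 active = inhibition above the mean plus 3 SD of all compounds in the same screening run, cut at about 4.5% in these data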;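 note: 0% = IMP-1 with DMSO and 100% = DMSO wells lacking enzyme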
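System: Purified IMP-1 | Read-out basis: Percent enzyme inhibition | Controls: IMP-1 with DMSO as 0%, enzyme-free DMSO as 100% | Replicates: One well per compound | Doses: 5.6 µM nominal single concentration | Detection: Epi-absorbance fluorescence, 480 nm excitation, 530 nm emission | Incubation: 25 °C, 15 min preincubation, 25 min reaction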
MsrA inh = bovine MsrA enzyme inhibitors, primary screen, biochemical, absorbance, HTS; inhibition, % at 15.5 µM; 0.75% of 360,000 active; Methionine sulfoxide reductase A (Bos taurus); purified bovine MsrA, absorbance read-out; in the data active = inhibition above about 4.5%;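 note: 0% = vehicle wells with enzyme and 100% = reference inhibitor wells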
bovine MsrA act = bovine MsrA enzyme activators, primary screen, biochemical, absorbance, HTS; Methionine sulfoxide reductase A (Bos taurus); purified bovine MsrA, absorbance read-out; activation, % at 10.6 µM; 0.3% of 360,000 active; in the data active = activation above about 7.5%;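 note: 0% = vehicle and 100% = reference activator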
MsrA act confirm = bovine MsrA activators, retest, confirmation, biochemical, absorbance, HTS | shares compounds with bovine MsrA act | purified bovine MsrA, absorbance read-out | activation, % at 10.6 µM | 12% of 1,000 active | AID 602270, 2012; in the data active = activation above about 4%;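 note: enzyme coupled to thioredoxin and thioredoxin reductase with NADPH; 0% = vehicle wells and 100% = reference activator wells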
Numbers without * were called inactive; / = no result shown.

SMILES	PKA-R2B act	PKA-R1A activ	VIM-2 inhibitor	IMP-1 inhibitor	MsrA inh	bovine MsrA act	MsrA act confirm
CCCS(=O)(=O)NC(=O)C1(C)CCCN(C(=O)c2ccc(F)c(Cl)c2)C1 (stereo unspecified)	/	/	/	/	0	0	/
O=S1(=O)c2cc(Cl)ccc2N2CCC[C@@H]2CN1Cc1ccc(Cl)c(Cl)c1	/	/	/	/	2	/	/
Cc1ccc(C(=O)NC(=S)Nc2ccc(N3CCOCC3)cc2)c(C)c1	-8	-8	1	-1	1	-3	/
Cc1ccc([C@H]2C[C@@H](O)[C@H](n3cc(COC(=O)c4ccccc4)nn3)CN2C(=O)c2cccs2)cc1	-8	-3	/	/	-1	7	/
CCCCN(C(=O)c1cc(Cl)nc2ccccc12)c1c(N)n(Cc2ccccc2)c(=O)[nH]c1=O	-10	5	/	/	0	12*	0
C=CCn1c(COc2ccc(Cl)cc2)nnc1SCC(=O)NCC(=O)OCC	0	0	0	0	1	8.2*	0
CCc1cc2c(=O)n(CCC(C)C)c(=S)[nH]c2s1	-3	0	-1	-2	1	15*	-1
c1ccc(C2=NNC(c3ccccn3)=NN2)nc1	3	1	1	-8	0	-8	/
COc1cc(C[C@@H]2C(=O)OC[C@H]2Cc2ccc(OC)c(OC)c2)ccc1O	1	2	/	/	0	11*	-1
COC1=CC(=O)C=C(OC)C1=O	1	-20	/	/	0	-1	/
Cc1nn(C)c(Sc2ccccc2N)c1[N+](=O)[O-]	-18	0	0	-2	0	8.0*	0
NC(=O)C1(N2CCCCC2)CCN(c2ccc3nnc(-c4ccccc4)n3n2)CC1	3	-5	5	-2	0	-10	/
C[C@H](O)[C@@H]1C(=O)N2CCc3c([nH]c4ccccc34)[C@@H]2C[C@@H]1N(C)Cc1ccc(Cl)cc1	-8	-6	/	/	0	7.8*	-1
COc1ccc(-c2cc(=O)c3ccccc3o2)cc1	4	12	/	/	2	-4	/
O=[N+]([O-])c1ccc(C=Nc2cccc3ccccc23)s1	-1	-6	3	0	/	8.1*	6.5*
CS(=O)(=O)c1ccc2nc(NC(=O)c3ccccc3)sc2c1	2	-5	-1	-2	1	0	/
CCS(=O)(=O)Nc1cccc(-c2cn3c(n2)SCC3)c1	1	3	-2	-3	-1	7.7*	1
CCOC(=O)N1CCC(NC(=O)c2cc3c(=O)n(C)c4ccccc4c3n2C)CC1	2	3	5	-3	-1	-2	/
COc1ccc(-c2oc3c(c2C(=O)OCCCO)C(OCCCCCO)CCC3)cc1 (stereo unspecified)	/	/	/	/	0	-2	/
O=C(c1cc(Cl)c(=O)n(Cc2ccccc2)c1)N1CCOCC1	2	5	-8	-2	-1	9.2*	-1
Cn1c(=O)c2nc(SCCO)n(C)c2n(C)c1=O	-3	5	/	/	1	8.4*	-3
O=C(NCc1ccc(F)cc1)c1cc2ccccc2o1	-1	2	0	1	-1	9.6*	0
CCN1C(=O)[C@H]2[C@H]3CN=C(SCc4ccccc4)N3[C@@](CC)(C(=O)OC)[C@H]2C1=O	-7	-1	/	/	0	-4	/
Cn1c(N)c(N=O)c(=O)n(C)c1=S	13	5	/	/	1	-3	/
Cc1nc2ccccc2c(=O)n1/N=C/c1ccccc1	1	3	0	-1	-1	-1	/
SMILES	PKA-R2B act	PKA-R1A activ	VIM-2 inhibitor	IMP-1 inhibitor	MsrA inh	bovine MsrA act	MsrA act confirm
CCN(CC)CCn1c2c(c(SCC(=O)Nc3nc4ccc(C)cc4s3)nc1=O)CCC2	0	10	/	/	0	7.9*	-1
C=CCn1c(SCC(=O)Nc2c(C)n(C)n(-c3ccccc3)c2=O)nnc1-c1cccnc1	-19	-1	/	/	0	0	/
CC1=C(C(=O)OC2CCCCCCC2)C(c2cccc(O)c2)NC(=O)N1 (stereo unspecified)	-9	-5	2	0	0	8.9*	-1
Nc1ncnc2[nH]c(=S)[nH]c12	-9	-1	/	/	0	11*	1
COc1cccc(S(=O)(=O)N(C)C[C@H]2OCc3cn(nn3)CCCC(=O)N([C@H](C)CO)C[C@@H]2C)c1	-9	-7	/	/	-1	-1	/
Cc1noc(C)c1S(=O)(=O)N(C)C[C@@H]1OCc2cn(nn2)CCCC(=O)N([C@H](C)CO)C[C@H]1C	/	/	/	/	1	/	/
C=C(C(=O)c1ccccc1)C(C)CC(=O)c1ccccc1 (stereo unspecified)	6	6	0	-4	-1	8.5*	-1
CCC(C)CN1C(=O)CSCC1(C)C(=O)Nc1c(C)cccc1C (stereo unspecified)	/	/	/	/	-1	/	/
CCN(CC)CCCNC(=O)c1csc(Nc2cccc3ccccc23)n1	5	7	4	0	-1	8.1*	-2
N#C/C(=C\c1ccc(OCC(N)=O)cc1)C(=O)NC1CC1	-7	6	-3	-3	3	13*	-1
CC(C)NS(=O)(=O)c1ccc(NC(=O)C(C)Oc2ccc(C(=O)c3ccccc3)cc2)cc1 (stereo unspecified)	1	-7	-1	0	-1	8.5*	-4
CCCCN1C(=O)C(=O)N(CC(=O)c2ccc3c(c2)OCO3)C1=O	-3	-16	/	/	-1	-4	/
COc1ccc(C(O)c2nc(-c3ccccc3C)cs2)cc1 (stereo unspecified)	/	/	/	/	1	-4	/
O=Cc1coc([B-](F)(F)F)c1	/	/	/	/	0	/	/
COc1ccc(S(=O)(=O)NC(CC(=O)NCCc2ccc(OC)c(OC)c2)C(C)C)cc1 (stereo unspecified)	-3	-1	-5	-4	-1	13*	0
O=C(CCCc1ccccc1)NCCC1=CCCCC1	-7	-2	-1	-1	1	8.5*	-2

High-throughput results from PubChem.
